Tested on: NB-4
Test: Antiproliferative activity against human NB4 cells assessed as inhibition of cell growth incubated for 48 hrs by CCK8 assay
Format: functional, cell-based
Conditions: NB-4, 48 h
Summary of the method: (§1)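 CCK-8 growth-inhibition assay in the malignant haematological lines MOLM-13, NB4 and Jeko-1 and in normal PBMC. Cells were treated across a range of doses and IC50 taken as the half-maximal growth-inhibitory concentration. Data are mean ± SD of triplicate samples, and experiments were repeated at least three times.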

Compound | IC50 [µM]
CCNC(=O)N1CCc2c(CC3CN(C(=O)OCc4ccccc4)C3)c3c(c(OC)c2[C@@H]1[C@H]1OC(=O)c2c1ccc(OC)c2OC)OCO3 | 10.4
COc1ccc2c(c1OC)C(=O)O[C@@H]2[C@H]1c2c(c(CC3CN(C)C3)c3c(c2OC)OCO3)CCN1C | > 20
COc1ccc2c(c1OC)C(=O)O[C@@H]2[C@@H]1NCCc2c(CC3CN(C(=O)OCc4ccccc4)C3)c3c(c(OC)c21)OCO3 | 13.2

Tested on: JeKo-1
Test: Antiproliferative activity against human JeKo-1 cells assessed as inhibition of cell growth incubated for 48 hrs by CCK8 assay
Format: functional, cell-based
Conditions: JeKo-1, 48 h
Summary of the method: as §1

Compound | IC50 [µM]
CCNC(=O)N1CCc2c(CC3CN(C(=O)OCc4ccccc4)C3)c3c(c(OC)c2[C@@H]1[C@H]1OC(=O)c2c1ccc(OC)c2OC)OCO3 | 6.97
COc1ccc2c(c1OC)C(=O)O[C@@H]2[C@H]1c2c(c(CC3CN(C)C3)c3c(c2OC)OCO3)CCN1C | > 20
COc1ccc2c(c1OC)C(=O)O[C@@H]2[C@@H]1NCCc2c(CC3CN(C(=O)OCc4ccccc4)C3)c3c(c(OC)c21)OCO3 | 7.57

Tested on: A549
Test: Antiproliferative activity against human A549 cells assessed as cell growth inhibition at 10 uM incubated for 48 hrs by CCK8 assay relative to control
Format: functional
Conditions: read-out: GI
Summary of the method: (§2)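 Single-concentration screen of six cancer cell lines. Cells were exposed to 10 μM compound and growth was measured by CCK-8 assay. Results are reported as inhibition rate at 10 μM.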

Compound | inhibition of growth at 10 µM [%]
COc1ccc2c(c1OC)C(=O)O[C@@H]2[C@H]1c2c(c(CC3CCC3)c3c(c2OC)OCO3)CCN1C(=O)OC(C)(C)C | < 5

Tested on: NB-4
Test: Antiproliferative activity against human NB4 cells assessed as cell growth inhibition at 10 uM incubated for 48 hrs by CCK8 assay relative to control
Format: functional
Conditions: read-out: GI
Summary of the method: as §2

Compound | inhibition of growth at 10 µM [%]
COc1ccc2c(c1OC)C(=O)O[C@@H]2[C@H]1c2c(c(CC3CCC3)c3c(c2OC)OCO3)CCN1C(=O)OC(C)(C)C | 8.8

Tested on: MOLM-13
Test: Antiproliferative activity against human MOLM-13 cells assessed as cell growth inhibition at 10 uM incubated for 48 hrs by CCK8 assay relative to control
Format: functional
Conditions: read-out: GI
Summary of the method: as §2

Compound | inhibition of growth at 10 µM [%]
COc1ccc2c(c1OC)C(=O)O[C@@H]2[C@H]1c2c(c(CC3CCC3)c3c(c2OC)OCO3)CCN1C(=O)OC(C)(C)C | 53.1

Tested on: U-251
Test: Antiproliferative activity against human U-251 cells assessed as cell growth inhibition at 10 uM incubated for 48 hrs by CCK8 assay relative to control
Format: functional
Conditions: read-out: GI
Summary of the method: as §2

Compound | inhibition of growth at 10 µM [%]
COc1ccc2c(c1OC)C(=O)O[C@@H]2[C@H]1c2c(c(CC3CCC3)c3c(c2OC)OCO3)CCN1C(=O)OC(C)(C)C | < 5

Tested on: HeLa
Test: Antiproliferative activity against human HeLa cells assessed as cell growth inhibition at 10 uM incubated for 48 hrs by CCK8 assay relative to control
Format: functional
Conditions: read-out: GI
Summary of the method: as §2

Compound | inhibition of growth at 10 µM [%]
COc1ccc2c(c1OC)C(=O)O[C@@H]2[C@H]1c2c(c(CC3CCC3)c3c(c2OC)OCO3)CCN1C(=O)OC(C)(C)C | < 5

Tested on: MOLM-13
Test: Antiproliferative activity against human MOLM-13 cells assessed as inhibition of cell growth incubated for 48 hrs by CCK8 assay
Format: functional, cell-based
Conditions: MOLM-13, 48 h
Summary of the method: as §1

Compound | IC50 [µM]
CCNC(=O)N1CCc2c(CC3CN(C(=O)OCc4ccccc4)C3)c3c(c(OC)c2[C@@H]1[C@H]1OC(=O)c2c1ccc(OC)c2OC)OCO3 | 6.47
COc1ccc2c(c1OC)C(=O)O[C@@H]2[C@H]1c2c(c(CC3CN(C)C3)c3c(c2OC)OCO3)CCN1C | > 20
COc1ccc2c(c1OC)C(=O)O[C@@H]2[C@@H]1NCCc2c(CC3CN(C(=O)OCc4ccccc4)C3)c3c(c(OC)c21)OCO3 | 7.78

Tested on: JeKo-1
Test: Antiproliferative activity against human JeKo-1 cells assessed as cell growth inhibition at 10 uM incubated for 48 hrs by CCK8 assay relative to control
Format: functional
Conditions: read-out: GI
Summary of the method: as §2

Compound | inhibition of growth at 10 µM [%]
COc1ccc2c(c1OC)C(=O)O[C@@H]2[C@H]1c2c(c(CC3CCC3)c3c(c2OC)OCO3)CCN1C(=O)OC(C)(C)C | 6.67
